{"data": "Measured values pooled from the literature", "effect on": "cell growth or viability", "note": "Protocols differ between the studies behind these lines."}
{"SMILES": "COc1ccc(NC(=O)c2c(Nc3ccccc3)sc(C#N)c2NC(=O)CNc2ccccc2)cc1", "cell line": "HCT-116", "method": "SRB", "concentration": "10 µM", "time": "48 h", "endpoint": "viability", "result": "87.2%"}
{"SMILES": "Cc1cn(CC(c2cn(C)c3ccccc23)c2cn(C)c3ccccc23)nn1", "cell line": "DH82", "method": "MTS", "concentration": "20 µM", "time": "24 h", "endpoint": "inhibition", "result": "17.9%"}
{"SMILES": "Cc1ccc(C(=O)NCc2ccsc2)cc1C#Cc1cn(C2CCCC2)c2ncnc(N)c12", "cell line": "32D", "endpoint": "GI50", "result": "> 1 µM"}
{"SMILES": "COc1ccc2occ(/C=C/c3cc(OC)c(OC)c(OC)c3)c(=O)c2c1", "cell line": "HSC-2", "method": "MTT", "time": "7 h", "endpoint": "CC50", "result": "20 µM"}
{"SMILES": "COc1ccc(NC(=O)c2c(Nc3ccccc3)sc(C(=O)NN=Cc3ccccc3)c2NC(C)=O)cc1", "cell line": "HCT-116", "method": "SRB", "concentration": "1 µM", "time": "48 h", "endpoint": "viability", "result": "77.3%"}
{"SMILES": "CC(C)Cc1nn(C)c(=O)c2c(SCCCO)n(Cc3cnc(NCCCCCN)c4ccccc34)cc12", "cell line": "Raji", "method": "MTT", "time": "96 h", "endpoint": "EC50", "result": "0.024 µM"}
{"SMILES": "Cn1nnc2c(C(N)=O)ncn2c1=O", "cell line": "AGS", "endpoint": "EC50", "result": "310 µM"}
{"SMILES": "COc1ccc(NC(=O)c2c(Nc3ccccc3)sc(C#N)c2NC(=O)CNc2ccccc2Cl)cc1", "cell line": "HCT-116", "method": "SRB", "concentration": "10 nM", "time": "48 h", "endpoint": "viability", "result": "87.7%"}
{"SMILES": "CC(C)Cc1nn(C)c(=O)c2c(SCCCO)n(Cc3ccc(NCCCCCN)nc3)cc12", "cell line": "Raji", "method": "MTT", "time": "96 h", "endpoint": "EC50", "result": "0.52 µM"}
{"SMILES": "COc1cccc(Oc2ccccc2NC(=O)CNC(=O)c2cccc3ccccc23)c1", "cell line": "EKVX", "method": "SRB", "time": "48 h", "endpoint": "GI50", "result": "1.29 µM"}
{"SMILES": "COc1ccc2occ(/C=C/c3ccc(O)cc3)c(=O)c2c1", "cell line": "HSC-2", "method": "MTT", "time": "23 h", "endpoint": "CC50", "result": "< 0.39 µM"}
{"SMILES": "CC(C)Cc1nn(C)c(=O)c2c(SCCCO)n(Cc3cnc(Cl)c4ccccc34)cc12", "cell line": "Raji", "method": "MTT", "time": "96 h", "endpoint": "EC50", "result": "0.06 µM"}
{"SMILES": "COCCn1cc(C#Cc2cc(C(=O)NCc3ccsc3)ccc2C)c2c(N)ncnc21", "cell line": "32D", "endpoint": "GI50", "result": "> 3 µM"}
{"SMILES": "COc1ccc(/C=C/c2coc3ccc(OC)cc3c2=O)cc1", "cell line": "HSC-2", "method": "MTT", "time": "6.7 h", "endpoint": "CC50", "result": "21 µM"}
{"SMILES": "COc1ccc(C=NNC(=O)c2sc(Nc3ccccc3)c(C(=O)Nc3ccc(OC)cc3)c2NC(C)=O)cc1", "cell line": "HCT-116", "method": "SRB", "concentration": "0.1 µM", "time": "48 h", "endpoint": "viability", "result": "72.5%"}
{"SMILES": "Cc1cccc2cc(CNCC3(N4CCCC4)COC3)cnc12", "cell line": "U-87 MG", "concentration": "30 µM", "time": "48 h", "endpoint": "viability", "result": "97.7%"}
{"SMILES": "COc1ccc(NC(=O)c2c(Nc3ccccc3)sc(C#N)c2NC(=O)CNc2ccccc2[N+](=O)[O-])cc1", "cell line": "HCT-116", "method": "SRB", "concentration": "10 µM", "time": "48 h", "endpoint": "viability", "result": "72.7%"}
{"SMILES": "COc1cc(-c2ccc(-c3ccc(C(=N)N)nc3)s2)cc(OC)c1OC", "cell line": "EKVX", "method": "SRB", "endpoint": "GI50", "result": "5.19 µM"}
{"SMILES": "FC1CCN(C2(CNCc3ccc(-c4ccccc4Cl)o3)COC2)C1 (stereo not drawn)", "cell line": "U-87 MG", "concentration": "30 µM", "time": "48 h", "endpoint": "viability", "result": "45.4%"}
{"SMILES": "COc1ccc(NC(=O)c2c(Nc3ccccc3)sc(C(=O)NN=Cc3cc(OC)c(OC)c(OC)c3)c2NC(C)=O)cc1", "cell line": "HCT-116", "method": "SRB", "concentration": "1 µM", "time": "48 h", "endpoint": "viability", "result": "78.4%"}
{"SMILES": "CC#CC(=O)N1CC[C@@H](n2cc(-c3ccc(Oc4c(F)cccc4F)cc3)c3c(N)n[nH]c(=O)c32)C1", "cell line": "DOHH-2", "method": "ATP luminescence", "time": "72 h", "endpoint": "GI50", "result": "8.58 µM"}
{"SMILES": "C[C@@H]1[C@H](O)[C@@H](C)/C=C/C=C/C=C/C=C/C=C/C=C/C=C/[C@H](O[C@@H]2O[C@H](C)[C@@H](O)[C@H](N)[C@@H]2O)C[C@@H]2O[C@](O)(C[C@@H](O)C[C@@H](O)[C@H](O)CC[C@@H](O)C[C@@H](O)CC(=O)O[C@H]1C)C[C@H](O)[C@H]2C(=O)O", "cell line": "DH82", "method": "MTS", "concentration": "200 µM", "time": "72 h", "endpoint": "inhibition", "result": "42%"}
{"SMILES": "COc1ccc(NC(=O)c2c(Nc3ccccc3)sc(C(=O)NN=Cc3ccc(C)cc3)c2NC(C)=O)cc1", "cell line": "HCT-116", "method": "SRB", "concentration": "10 nM", "time": "48 h", "endpoint": "viability", "result": "90.2%"}
{"SMILES": "Cc1ccc(C(=O)NCc2ccsc2)cc1C#Cc1cn(C2CCC2)c2ncnc(N)c12", "cell line": "32D", "endpoint": "GI50", "result": "> 1 µM"}
{"SMILES": "CCOC(=O)c1c(C)ncn1CC(c1cn(C)c2ccc([N+](=O)[O-])cc12)c1cn(C)c2ccc([N+](=O)[O-])cc12", "cell line": "DH82", "method": "MTS", "concentration": "20 µM", "time": "24 h", "endpoint": "inhibition", "result": "20.5%"}
{"SMILES": "COc1ccc(NC(=O)c2c(Nc3ccccc3)sc(C#N)c2NC(=O)CNc2ccc(Br)cc2)cc1", "cell line": "HCT-116", "method": "SRB", "concentration": "0.1 µM", "time": "48 h", "endpoint": "viability", "result": "80.6%"}
{"SMILES": "COc1ccc(-c2ccc(-c3ccc(C(=N)N)nc3)s2)cc1", "cell line": "OVCAR-8", "method": "SRB", "endpoint": "GI50", "result": "2.12 µM"}
